This is an account of results in ChEMBL document CHEMBL4007505 (J Med Chem, 2017).

The target in assay [1] is T1, Sodium-dependent dopamine transporter (Homo sapiens, UniProt Q01959). The assay can be described thus: Inhibition of recombinant human DAT expressed in HEK293 cell […] as reduction in [3H]-DA uptake incubated for 22 mins by micro beta scintillation counting analysis.
In assay [2] the target is T2, Sodium-dependent noradrenaline transporter (Homo sapiens, UniProt P23975). Nature of the assay: Enhancing of [3H]mazindol binding to recombinant human NET expressed in HEK293 cell membranes preincubated for 10 mins followed by radioligand addition measured after 90 mins by micro beta scintillation counting analysis.
Assay [3] addresses Sodium-dependent dopamine transporter (Mus musculus) (UniProt Q61327). The assay can be described thus: (§1) Enhancing of [125I]RTI-55 binding to mouse DAT expressed in HEK293 cells preincubated for 10 mins followed by radioligand addition measured after 90 mins by micro beta scintillation counting analysis. It counts as cell-based. The procedure, abridged: (§2)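 Membranes preincubated 10 min at room temperature with compound in Krebs-HEPES buffer pH 7.4, then [125I]23 at fixed 45-50 pM for 90 min in the dark, filtered. […] EC50 and % control binding; mean ± SEM.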

The target in assay [4] is T3, Sodium-dependent dopamine transporter (Mus musculus, UniProt Q61327). The description is as §1. It counts as cell-based. The procedure, abridged: as §2
Assay [5] deals with T2, Sodium-dependent noradrenaline transporter. Nature of the assay: Enhancing of [125I]RTI-55 binding to recombinant human NET expressed in HEK293 cell membranes preincubated for 10 mins followed by radioligand addition measured after 90 mins by micro beta scintillation counting analysis. On the set-up: concentration or dose not given beside the values. The conditions noted are these: for EC50: read-out: EC50.

Assay [6] concerns the target T1, Sodium-dependent dopamine transporter. The assay can be described thus: Inhibition of [3H]WIN35,428 binding to recombinant human DAT expressed in HEK293 cell membranes at 10 uM pre-incubated for 10 mins before radioligand addition and measured 90 mins after radioligand addition by micro beta scintillation counting analysis relative to control.
For assay [7], the target named is Adenosine receptor A3 (Homo sapiens) (UniProt P0DMS8). The assay can be described thus: Agonist activity at human A3AR assessed as inhibition of cAMP formation at 10 uM relative to adenosine-5'-Nethyluronamide. Background: Changes in cAMP serve as a functional read-out for many G protein-coupled receptors.
Assay [8] has as its target T2, Sodium-dependent noradrenaline transporter. The assay can be described thus: Inhibition of recombinant human NET expressed in HEK293 […] assessed as reduction in [3H]-norepinephrine uptake incubated for 22 mins by micro beta scintillation counting analysis.
Assay [9] has as its target T1, Sodium-dependent dopamine transporter. The assay can be described thus: Enhancing of [3H]WIN35,428 binding to recombinant human DAT expressed in HEK293 cell membranes at 10 uM pre-incubated for 10 mins before radioligand addition and measured 90 mins after radioligand addition by micro beta scintillation counting analysis relative to control.
For the next assay, the target named is T4, Adenosine receptor A3 (Homo sapiens, UniProt P0DMS8).
T4 sequence (P0DMS8 whole entry): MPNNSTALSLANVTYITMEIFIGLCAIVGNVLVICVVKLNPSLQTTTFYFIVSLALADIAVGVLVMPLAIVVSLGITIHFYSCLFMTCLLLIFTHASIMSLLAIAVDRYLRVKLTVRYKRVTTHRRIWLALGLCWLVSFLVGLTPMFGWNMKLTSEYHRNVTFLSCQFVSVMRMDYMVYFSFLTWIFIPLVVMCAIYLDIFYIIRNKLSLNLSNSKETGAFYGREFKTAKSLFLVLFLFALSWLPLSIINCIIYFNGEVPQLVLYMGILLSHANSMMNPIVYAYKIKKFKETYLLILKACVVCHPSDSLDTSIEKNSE
The assay can be described thus: Displacement of [125I]N6-(4-amino-3-iodobenzyl)adenosine-5'-N-methyluronamide from human A3AR expressed in HEK293T cells pre-incubated for 10 mins before radioligand addition and measured 90 mins after radioligand addition by micro beta scintillation counting analysis relative to control. The format is cell-based, HEK-293T. (In general: Loss of bound radioactivity is the signal in a displacement assay; it reports binding, not function.)

In assay [10] the target is T3, Sodium-dependent dopamine transporter. The assay can be described thus: Inhibition of mouse DAT expressed in HEK293 cells assessed as reduction in [3H]-DA uptake. The format is cell-based.
Assay [11] addresses T1, Sodium-dependent dopamine transporter. Nature of the assay: Enhancing of [125I]RTI-55 binding to recombinant human DAT expressed in HEK293 cell membranes preincubated for 10 mins followed by radioligand addition measured after 90 mins by micro beta scintillation counting analysis. On the set-up: concentration or dose not given beside the values. The conditions noted are these: for EC50: read-out: EC50. The procedure, abridged:
(§3)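 Membranes of HEK-293 cells stably expressing hDAT, hNET or hSERT. […] Compound preincubated 10 min at room temperature, then [125I]23 (40-80 pM final) or [3H]26 (1-3 nM for DAT and NET, 10-13 nM for SERT) added. Incubated 90 min at room temperature in the dark, then filtered. EC50 or Ki; mean ± SEM.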

The target is the same in assay [12]. Nature of the assay: Enhancing of [3H]mazindol binding to recombinant human DAT expressed in HEK293 cell membranes preincubated for 10 mins followed by radioligand addition measured after 90 mins by micro beta scintillation counting analysis. The conditions noted are these: for EC50: read-out: EC50. On the set-up: concentration or dose not given beside the values. Put shortly:
as §3

For assay [13], the target named is T5, Sodium-dependent serotonin transporter (Homo sapiens, UniProt P31645). The assay can be described thus: Enhancing of [125I]RTI-55 binding to recombinant human SERT expressed in HEK293 cell membranes preincubated for 10 mins followed by radioligand addition measured after 90 mins by micro beta scintillation counting analysis. The conditions noted are these: for EC50: read-out: EC50.

Assay [14] has as its target T6, Adenosine receptor A3 (Mus musculus) (UniProt Q61618).
T6 sequence (whole entry): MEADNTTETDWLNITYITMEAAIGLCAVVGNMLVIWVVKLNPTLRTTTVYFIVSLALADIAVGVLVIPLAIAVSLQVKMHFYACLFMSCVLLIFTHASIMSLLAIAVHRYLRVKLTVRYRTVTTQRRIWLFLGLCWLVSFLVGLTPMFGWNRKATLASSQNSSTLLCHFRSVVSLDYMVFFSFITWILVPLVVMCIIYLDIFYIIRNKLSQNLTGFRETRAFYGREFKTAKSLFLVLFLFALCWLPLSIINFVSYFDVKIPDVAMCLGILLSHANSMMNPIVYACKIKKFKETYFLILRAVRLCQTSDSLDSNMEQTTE
Nature of the assay: Displacement of [125I]N6-(4-amino-3-iodobenzyl)adenosine-5'-N-methyluronamide from mouse A3AR expressed in HEK293T cells at 10 uM pre-incubated for 10 mins before radioligand addition and measured 90 mins after radioligand addition by micro beta scintillation counting analysis relative to control. It counts as cell-based.

Assay [15] has as its target T5, Sodium-dependent serotonin transporter. Nature of the assay: Enhancing of [3H]mazindol binding to recombinant human SERT expressed in HEK293 cell membranes preincubated for 10 mins followed by radioligand addition measured after 90 mins by micro beta scintillation counting analysis.
Assay [16] shares this target. Nature of the assay: Inhibition of recombinant human SERT expressed in HEK293 cell […] as reduction in [3H]5-HT uptake incubated for 22 mins by micro beta scintillation counting analysis.
Target sequence in this assay (P31645 whole entry): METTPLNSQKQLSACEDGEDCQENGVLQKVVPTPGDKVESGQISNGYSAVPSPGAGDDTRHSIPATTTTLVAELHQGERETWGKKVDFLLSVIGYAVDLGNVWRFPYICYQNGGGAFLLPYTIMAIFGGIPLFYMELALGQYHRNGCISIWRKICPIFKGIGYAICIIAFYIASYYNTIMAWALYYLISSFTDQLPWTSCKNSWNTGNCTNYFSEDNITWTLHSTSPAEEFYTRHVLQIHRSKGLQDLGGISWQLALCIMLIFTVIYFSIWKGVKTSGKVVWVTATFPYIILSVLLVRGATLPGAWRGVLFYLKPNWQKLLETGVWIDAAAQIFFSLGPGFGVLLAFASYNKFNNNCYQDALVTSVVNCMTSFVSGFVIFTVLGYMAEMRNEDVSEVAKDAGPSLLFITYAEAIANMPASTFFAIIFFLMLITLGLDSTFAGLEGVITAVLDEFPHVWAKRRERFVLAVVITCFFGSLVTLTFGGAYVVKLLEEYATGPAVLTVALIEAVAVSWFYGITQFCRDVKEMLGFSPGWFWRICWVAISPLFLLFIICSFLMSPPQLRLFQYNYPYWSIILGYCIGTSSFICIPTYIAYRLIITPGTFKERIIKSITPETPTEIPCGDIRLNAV

SMILES strings stand for the structures. The source made the active and inactive calls. The rule behind the calls is not given here.

Sequence of Sodium-dependent dopamine transporter (Mus musculus) (Q61327 whole entry): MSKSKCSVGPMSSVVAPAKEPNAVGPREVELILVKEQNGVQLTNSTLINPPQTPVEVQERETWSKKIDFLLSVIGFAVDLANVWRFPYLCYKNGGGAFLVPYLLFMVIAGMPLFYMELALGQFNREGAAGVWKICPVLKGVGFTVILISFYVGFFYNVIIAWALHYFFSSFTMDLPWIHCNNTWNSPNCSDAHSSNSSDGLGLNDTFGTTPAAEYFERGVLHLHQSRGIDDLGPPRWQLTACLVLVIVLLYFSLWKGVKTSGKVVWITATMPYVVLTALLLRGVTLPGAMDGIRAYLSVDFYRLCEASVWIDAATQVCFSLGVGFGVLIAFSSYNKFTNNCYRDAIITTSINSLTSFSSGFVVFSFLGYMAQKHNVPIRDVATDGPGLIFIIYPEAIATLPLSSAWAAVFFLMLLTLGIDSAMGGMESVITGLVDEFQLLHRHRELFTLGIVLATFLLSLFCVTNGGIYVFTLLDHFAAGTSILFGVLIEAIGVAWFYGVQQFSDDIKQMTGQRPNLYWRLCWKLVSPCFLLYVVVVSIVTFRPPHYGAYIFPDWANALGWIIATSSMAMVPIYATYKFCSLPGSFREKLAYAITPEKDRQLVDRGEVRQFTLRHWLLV
T3 sequence (Q61327 whole entry): as above
T1 sequence (Q01959 whole entry): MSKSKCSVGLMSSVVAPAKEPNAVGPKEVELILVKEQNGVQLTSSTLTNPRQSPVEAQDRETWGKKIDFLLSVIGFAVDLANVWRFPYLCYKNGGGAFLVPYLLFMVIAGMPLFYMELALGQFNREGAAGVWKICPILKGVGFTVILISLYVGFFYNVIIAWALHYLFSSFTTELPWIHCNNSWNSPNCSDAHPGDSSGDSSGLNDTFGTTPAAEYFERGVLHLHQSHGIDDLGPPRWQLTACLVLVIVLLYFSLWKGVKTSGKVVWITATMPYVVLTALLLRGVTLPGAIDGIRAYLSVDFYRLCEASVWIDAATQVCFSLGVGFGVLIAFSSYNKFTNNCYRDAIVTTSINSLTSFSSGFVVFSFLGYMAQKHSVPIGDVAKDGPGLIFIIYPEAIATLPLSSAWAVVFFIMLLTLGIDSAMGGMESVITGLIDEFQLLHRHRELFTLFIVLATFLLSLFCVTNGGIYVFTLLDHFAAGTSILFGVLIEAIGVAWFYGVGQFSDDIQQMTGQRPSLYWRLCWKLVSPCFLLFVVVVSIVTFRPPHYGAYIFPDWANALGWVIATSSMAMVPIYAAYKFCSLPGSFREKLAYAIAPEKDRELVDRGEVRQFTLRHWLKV
T2 sequence (P23975 whole entry): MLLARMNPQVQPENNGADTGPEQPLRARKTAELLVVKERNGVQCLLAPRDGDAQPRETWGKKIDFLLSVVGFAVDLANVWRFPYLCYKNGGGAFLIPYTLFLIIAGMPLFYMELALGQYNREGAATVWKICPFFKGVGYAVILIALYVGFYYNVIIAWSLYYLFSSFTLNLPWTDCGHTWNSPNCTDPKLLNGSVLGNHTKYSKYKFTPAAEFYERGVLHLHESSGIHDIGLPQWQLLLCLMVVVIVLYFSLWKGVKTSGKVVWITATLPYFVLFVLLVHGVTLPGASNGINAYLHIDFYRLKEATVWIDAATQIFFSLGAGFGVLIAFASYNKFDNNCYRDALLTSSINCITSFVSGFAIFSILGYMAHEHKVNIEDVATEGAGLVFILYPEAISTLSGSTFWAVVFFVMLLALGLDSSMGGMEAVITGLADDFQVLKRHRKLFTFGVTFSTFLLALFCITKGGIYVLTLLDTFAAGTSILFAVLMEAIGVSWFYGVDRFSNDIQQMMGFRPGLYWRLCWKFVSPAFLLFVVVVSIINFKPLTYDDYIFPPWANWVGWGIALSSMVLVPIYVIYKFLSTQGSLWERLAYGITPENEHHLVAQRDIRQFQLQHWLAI

On to `CNc1nc(C#Cc2ccc(Cl)s2)nc2c1ncn2[C@H]1[C@H](O)[C@H](O)[C@]2(C(=O)OC)C[C@H]12`, for which the IC50 (commonly the concentration at which inhibition is half-maximal) in assay [1] worked out at 127 nM; in assay [8], 3380 nM; in assay [10], 940 nM. In addition, the result in assay [2] and in assay [13] was inactive. Also, the Emax (in general, the greatest response seen or fitted, relative to the assay's reference) in assay [3] amounted to 1440%. The EC50 – broadly, the concentration giving half of the maximal effect – in assay [4] stood at 810 nM; in assay [5] it was 310 nM; in assay [11] it was 35 nM; in [12], 124 nM. In addition, the Activity in assay [5] was determined as 375%; in assay [9] it was 352%; in [11], 458%; in assay [12], 540%. The inhibition (as a rule, the relative decrease from the control value, in per cent) in [6] is “inactive”. Further, the Efficacy in assay [7] is 11.6%. Besides, the Ki (in general, the dissociation constant of the complex between target and ligand, obtained from inhibition or displacement) on Adenosine receptor A3 came out at 5.38 nM. In assay [14], this compound displayed an inhibition of 36%.

In the case of `CNC(=O)[C@@]12C[C@@H]1[C@@H](n1cnc3c(NC)nc(C#Cc4ccc(Br)s4)nc31)[C@H](O)[C@@H]2O`, the IC50 is 229 nM in assay [1], 6110 nM in assay [8], over 10000 nM in assay [16] and 3260 nM in [10]. Moreover, the result in assay [2], in assay [15] and in assay [13] was inactive. In addition, the Emax in assay [3] amounted to 810%. Moreover, the half-maximal effective concentration (EC50) in assay [4] was 1100 nM; in assay [5] it was 670 nM; in assay [15], over 10000 nM; in assay [11], 9.1 nM; in [12] it was 870 nM; in assay [13], over 10000 nM. Also, the Activity in assay [5] is 285%; in assay [11], 217%; in assay [12], 369%.

Consider `CNC(=O)[C@@]12C[C@@H]1[C@@H](n1cnc3c(NC)nc(C#Cc4ccc(Cl)s4)cc31)[C@H](O)[C@@H]2O`, for which the IC50 in [1] is 163 nM; in assay [8] it was 5060 nM; in assay [10], 4300 nM. In addition, the result in [2] and in [13] was inactive. For the same compound, the maximal effect (Emax) in assay [3] was 1000%. Moreover, the 50% effective concentration (EC50) is 2760 nM in assay [4], 740 nM in assay [5], 239 nM in assay [11] and 550 nM in assay [12]. The Activity worked out at 318% in assay [5], 334% in [9], 437% in [11] and 405% in assay [12]. In assay [6], the inhibition result was “inactive”. Moreover, the Efficacy in [7] is 116%. Also, in [14], the inhibition stood at 38%.

Consider `CNC(=O)[C@@]12C[C@@H]1[C@@H](n1cnc3c(NC)nc(C#Cc4ccc(Cl)s4)nc31)[C@H](O)[C@@H]2O`, for which the IC50 is 253 nM in assay [1], over 10000 nM in assay [8], over 10000 nM in assay [16] and 2290 nM in [10]. For the same compound, the outcome in [2], in assay [15] and in assay [13] was inactive. For the same compound, the Emax in assay [3] stood at 1150%. Besides, the EC50 in assay [4] was 2230 nM; in [5] it was 1180 nM; in [15], over 10000 nM; in assay [11], 35.1 nM; in [12], 131 nM; in [13], over 10000 nM. Also, the Activity in assay [5] stood at 386%; in assay [11], 550%; in assay [12], 403%.

Turning to `CNC(=O)[C@@]12C[C@@H]1[C@@H](n1cnc3c(NC)nc(C#Cc4ccc(F)c(F)c4)nc31)[C@H](O)[C@@H]2O`, the values for the 50% inhibitory concentration (IC50) in [1] and in assay [16] were 92 nM and over 10000 nM, respectively. The outcome in [2], in assay [15] and in assay [13] was inactive. The values for the Activity in assay [5], in [11] and in assay [12] were 371%, 690% and 438%, respectively. Moreover, the EC50 in [15] is over 10000 nM; in assay [11], 70 nM; in [12] it was 128 nM; in [13] it was over 10000 nM.
